Laboratory results: ChEMBL document CHEMBL4480426, “Novel multi-target directed ligands based on annelated xanthine scaffold with aromatic substituents acting on adenosine receptor and monoamine oxidase B. Synthesis, in vitro and in silico studies” (Bioorg Med Chem, 2019)

What was measured:
Adenosine receptor A3 = molecular target: T1, Adenosine receptor A3 (Homo sapiens, UniProt P0DMS8); assay: Displacement of [3H]PSB11 from recombinant human adenosine A3 receptor expressed in CHO cells; type: cell-based
T1 sequence (P0DMS8 whole entry): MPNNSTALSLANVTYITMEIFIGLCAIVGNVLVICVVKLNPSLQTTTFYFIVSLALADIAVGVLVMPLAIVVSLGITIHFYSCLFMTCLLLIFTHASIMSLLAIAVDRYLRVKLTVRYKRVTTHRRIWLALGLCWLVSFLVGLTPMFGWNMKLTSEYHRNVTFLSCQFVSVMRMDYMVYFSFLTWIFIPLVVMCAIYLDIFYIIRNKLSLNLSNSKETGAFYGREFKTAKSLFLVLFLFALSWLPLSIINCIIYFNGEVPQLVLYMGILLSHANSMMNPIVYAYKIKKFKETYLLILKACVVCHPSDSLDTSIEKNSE

[1] = molecular target: T2, Amine oxidase [flavin-containing] B (Homo sapiens, UniProt P27338); assay: Inhibition of recombinant human MAOB expressed in baculovirus infected BTI insect cells using p-tyramine as substrate preincubated for 30 mins followed by substrate addition and measured over 45 mins by horseradish peroxidase-Amplex Red-coupled fluorometric assay
T2 sequence (P27338 whole entry): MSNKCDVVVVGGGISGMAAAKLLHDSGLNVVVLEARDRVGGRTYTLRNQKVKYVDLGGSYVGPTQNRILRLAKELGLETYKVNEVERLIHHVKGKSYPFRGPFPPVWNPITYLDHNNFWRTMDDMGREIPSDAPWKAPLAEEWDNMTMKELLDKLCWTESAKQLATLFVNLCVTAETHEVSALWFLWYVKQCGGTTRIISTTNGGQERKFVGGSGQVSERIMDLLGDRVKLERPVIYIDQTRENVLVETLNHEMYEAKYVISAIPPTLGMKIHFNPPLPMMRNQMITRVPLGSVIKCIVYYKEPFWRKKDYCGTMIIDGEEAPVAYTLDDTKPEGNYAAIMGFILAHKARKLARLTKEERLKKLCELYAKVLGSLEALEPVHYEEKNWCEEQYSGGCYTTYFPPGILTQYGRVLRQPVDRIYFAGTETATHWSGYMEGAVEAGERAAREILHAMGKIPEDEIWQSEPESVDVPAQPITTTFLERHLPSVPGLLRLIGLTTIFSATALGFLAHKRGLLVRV
Procedure, shortened: (§1)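 Human recombinant MAO-A or MAO-B enzyme. Activity detected fluorometrically with the Amplex Red monoamine oxidase assay.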

[2] = molecular target: T2, Amine oxidase [flavin-containing] B; assay: Inhibition of recombinant human MAOB expressed in baculovirus infected BTI insect cells at 1 to 100 uM using p-tyramine as substrate preincubated for 30 mins followed by substrate addition and measured over 45 mins by horseradish peroxidase-Amplex Red-coupled fluorometric assay relative to control; details: 0.75 h; procedure, shortened: as §1
Adenosine receptor A2a = Adenosine receptor A2a (Homo sapiens, UniProt P29274); assay: Displacement of [3H]MSX2 from recombinant human adenosine A2a receptor expressed in HEK293 cells; type: cell-based
Adenosine receptor A1 [3] = molecular target: T3, Adenosine receptor A1 (Rattus norvegicus, UniProt P25099); assay: Displacement of [3H]CCPA from adenosine A1 receptor in rat brain cortical membranes; type: cell membranes
T3 sequence (P25099 whole entry): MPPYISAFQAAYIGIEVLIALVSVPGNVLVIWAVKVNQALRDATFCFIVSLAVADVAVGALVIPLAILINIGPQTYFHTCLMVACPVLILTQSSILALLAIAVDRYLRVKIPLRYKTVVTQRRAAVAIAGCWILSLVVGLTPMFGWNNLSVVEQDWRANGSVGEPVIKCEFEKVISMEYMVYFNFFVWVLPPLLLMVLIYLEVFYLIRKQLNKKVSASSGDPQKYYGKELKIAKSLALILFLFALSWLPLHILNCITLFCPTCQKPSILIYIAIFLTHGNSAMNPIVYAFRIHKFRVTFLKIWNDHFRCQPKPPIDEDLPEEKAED

Adenosine receptor A2b = molecular target: T4, Adenosine receptor A2b (Homo sapiens, UniProt P29275); assay: Displacement of [3H]PSB603 from recombinant human adenosine A2b receptor expressed in HEK293 cells; type: cell-based
T4 sequence (P29275 whole entry): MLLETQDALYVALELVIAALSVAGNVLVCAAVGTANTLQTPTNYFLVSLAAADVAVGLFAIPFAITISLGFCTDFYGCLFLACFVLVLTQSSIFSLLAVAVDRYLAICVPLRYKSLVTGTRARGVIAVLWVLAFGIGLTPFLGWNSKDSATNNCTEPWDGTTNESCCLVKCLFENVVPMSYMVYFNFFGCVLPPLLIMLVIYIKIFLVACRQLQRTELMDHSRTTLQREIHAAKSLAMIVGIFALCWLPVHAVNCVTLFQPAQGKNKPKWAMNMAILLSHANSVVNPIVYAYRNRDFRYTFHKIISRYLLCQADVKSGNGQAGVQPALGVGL

[4] = molecular target: T5, Adenosine receptor A2b (Homo sapiens) (UniProt P29275); assay: Displacement of [3H]PSB603 from recombinant human adenosine A2b receptor expressed in HEK293 cells at 1 uM relative to control; type: cell-based
T5 sequence (whole entry): T4 sequence (P29275 whole entry)
Procedure, shortened: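 Purchased membranes of HEK cells expressing human A2A ([3H]MSX-2) or human A2B ([3H]PSB-603). A single high compound concentration is screened first; for potent compounds, full inhibition curves spanning 3 orders of magnitude. At least three independent experiments.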

[5] = molecular target: T6, Adenosine receptor A3 (Homo sapiens) (UniProt P0DMS8); assay: Displacement of [3H]PSB11 from recombinant human adenosine A3 receptor expressed in CHO cells at 1 uM relative to control; type: cell-based
T6 sequence (whole entry): T1 sequence (P0DMS8 whole entry)
Procedure, shortened: (§2)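 Purchased membranes of CHO cells expressing human A1 ([3H]CCPA) or human A3 ([3H]PSB-11). A single high compound concentration is screened first; for potent compounds, full inhibition curves spanning 3 orders of magnitude. At least three independent experiments.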

[6] = molecular target: T7, Amine oxidase [flavin-containing] A (Homo sapiens, UniProt P21397); assay: Inhibition of recombinant human MAOA expressed in baculovirus infected BTI insect cells using p-tyramine as substrate preincubated for 30 mins followed by substrate addition and measured over 45 mins by horseradish peroxidase-Amplex Red-coupled fluorometric assay; procedure, shortened: as §1
T7 sequence (P21397 whole entry): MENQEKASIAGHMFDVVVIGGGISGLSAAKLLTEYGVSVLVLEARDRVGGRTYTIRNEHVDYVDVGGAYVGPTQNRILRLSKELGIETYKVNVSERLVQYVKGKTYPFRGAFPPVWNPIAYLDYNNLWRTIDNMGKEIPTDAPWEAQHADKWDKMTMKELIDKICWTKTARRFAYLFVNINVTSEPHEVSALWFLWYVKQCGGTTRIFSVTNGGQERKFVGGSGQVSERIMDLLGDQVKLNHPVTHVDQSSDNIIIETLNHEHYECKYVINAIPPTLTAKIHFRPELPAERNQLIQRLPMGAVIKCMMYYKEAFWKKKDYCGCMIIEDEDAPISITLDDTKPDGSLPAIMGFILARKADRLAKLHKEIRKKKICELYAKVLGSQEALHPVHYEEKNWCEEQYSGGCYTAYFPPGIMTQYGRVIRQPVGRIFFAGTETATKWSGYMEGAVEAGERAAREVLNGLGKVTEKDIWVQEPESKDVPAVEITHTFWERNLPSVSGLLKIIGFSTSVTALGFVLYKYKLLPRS

[7] = molecular target: T8, Adenosine receptor A1 (Homo sapiens) (UniProt P30542); assay: Displacement of [3H]CCPA from recombinant human adenosine A1 receptor expressed in CHO cells at 1 uM relative to control; type: cell-based; procedure, shortened: as §2
T8 sequence (whole entry): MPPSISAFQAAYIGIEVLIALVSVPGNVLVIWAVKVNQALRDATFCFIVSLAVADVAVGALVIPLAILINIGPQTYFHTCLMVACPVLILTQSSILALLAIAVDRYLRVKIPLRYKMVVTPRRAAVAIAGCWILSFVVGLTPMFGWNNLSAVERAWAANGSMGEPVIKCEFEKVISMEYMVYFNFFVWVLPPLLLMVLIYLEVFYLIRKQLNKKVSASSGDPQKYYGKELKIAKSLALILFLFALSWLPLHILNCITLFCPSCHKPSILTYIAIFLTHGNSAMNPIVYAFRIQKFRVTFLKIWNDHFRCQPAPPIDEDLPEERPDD

Adenosine receptor A1 [8] = molecular target: T9, Adenosine receptor A1 (Homo sapiens, UniProt P30542); assay: Displacement of [3H]CCPA from recombinant human adenosine A1 receptor expressed in CHO cells; type: cell-based
T9 sequence (P30542 whole entry): T8 sequence (whole entry)

[9] = molecular target: T7, Amine oxidase [flavin-containing] A; assay: Inhibition of recombinant human MAOA expressed in baculovirus infected BTI insect cells at 1 to 100 uM using p-tyramine as substrate preincubated for 30 mins followed by substrate addition and measured over 45 mins by horseradish peroxidase-Amplex Red-coupled fluorometric assay relative to control; details: 0.75 h; procedure, shortened: as §1

Sequence of Adenosine receptor A2a (P29274 whole entry): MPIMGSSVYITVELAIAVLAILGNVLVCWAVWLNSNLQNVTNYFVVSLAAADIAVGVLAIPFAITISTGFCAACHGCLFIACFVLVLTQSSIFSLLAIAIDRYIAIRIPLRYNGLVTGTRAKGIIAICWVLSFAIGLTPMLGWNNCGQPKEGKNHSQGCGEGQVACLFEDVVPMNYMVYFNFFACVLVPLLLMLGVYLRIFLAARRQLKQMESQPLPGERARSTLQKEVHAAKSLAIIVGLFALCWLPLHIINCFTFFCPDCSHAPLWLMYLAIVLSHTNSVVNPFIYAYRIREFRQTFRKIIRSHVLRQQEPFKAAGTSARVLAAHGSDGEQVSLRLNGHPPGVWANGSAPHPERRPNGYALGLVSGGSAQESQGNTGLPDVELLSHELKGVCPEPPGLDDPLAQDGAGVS

Row | SMILES | Ki (Adenosine receptor A3) | IC50 [1] | inhibition (INH) [2] | Ki (Adenosine receptor A2a) | Ki (Adenosine receptor A1 [3]) | Ki (Adenosine receptor A2b) | inhibition [4] | inhibition [5] | IC50 [6] | inhibition [7] | Ki (Adenosine receptor A1 [8]) | inhibition (INH) [9]
1 | Cc1ccccc1CN1CCCn2c1nc1c2c(=O)n(C)c(=O)n1C | > 1 µM | > 1 µM | 40% | 1.02 µM | 1.41 µM | > 1 µM |  |  |  |  |  | 
2 | Cn1c(=O)c2c(nc3n2CCCCN3Cc2ccccc2Br)n(C)c1=O | > 1 µM | 0.275 µM |  | 0.767 µM |  | > 1 µM | 43% | 42% | > 1 µM | 21% | > 1 µM | 3%
3 | Cn1c(=O)c2c(nc3n2CCCCN3Cc2ccccc2Cl)n(C)c1=O | > 1 µM | 0.343 µM |  | 0.881 µM |  | > 1 µM | 41% | 15% | > 1 µM | 10% | > 1 µM | 4%
4 | Cn1c(=O)c2c(nc3n2CCCN3Cc2cc(F)c(F)c(F)c2)n(C)c1=O | > 1 µM | > 1 µM | 24% | > 1 µM | > 1 µM | > 1 µM |  |  |  |  |  | 
5 | Cn1c(=O)c2c(nc3n2CCCCN3Cc2ccc(F)c(Br)c2)n(C)c1=O | > 1 µM | 0.171 µM |  | > 1 µM |  | > 1 µM | 43% | 20% | > 1 µM | 23% | > 1 µM | -6%
6 | Cn1c(=O)c2c(nc3n2CCCN3CCc2cccnc2)n(C)c1=O | > 1 µM | > 1 µM | 1% | 3.04 µM | > 1 µM | > 1 µM |  |  |  |  |  | 
7 | Cn1c(=O)c2c(nc3n2CCCCN3Cc2ccc(Cl)cc2Cl)n(C)c1=O | > 1 µM | 0.282 µM |  | 1.58 µM |  | > 1 µM | 5% | 31% | > 1 µM | 16% | > 1 µM | -2%
8 | COc1ccccc1CN1CCn2c1nc1c2c(=O)n(C)c(=O)n1C | > 1 µM | 111 µM |  | 0.784 µM |  | > 1 µM | 3% | 15% | > 1 µM | 30% | > 1 µM | 7%
9 | Cn1c(=O)c2c(nc3n2CCCN3Cc2cccs2)n(C)c1=O | > 1 µM | > 1 µM | 20% | 2.02 µM | 2.65 µM | > 1 µM |  |  |  |  |  | 
10 | Cn1c(=O)c2c(nc3n2CCCCN3Cc2ccc(Cl)cc2)n(C)c1=O | > 1 µM | 0.364 µM |  | > 1 µM |  | > 1 µM | 13% | 10% | > 1 µM | 13% | > 1 µM | 6%
11 | Cn1c(=O)c2c(nc3n2CCN3Cc2ccccc2Br)n(C)c1=O | > 1 µM | 0.991 µM |  | 0.887 µM |  | > 1 µM | 21% | 37% | > 1 µM | 24% | > 1 µM | 13%
12 | COc1ccccc1CN1CCCCn2c1nc1c2c(=O)n(C)c(=O)n1C | > 1 µM | 1.92 µM |  | 0.959 µM |  | > 1 µM | 16% | 19% | > 1 µM | 13% | > 1 µM | 2%
